Publication PMC8265689 (Journal of the American Chemical Society, 2021)

Columns and labels:
[1] = in MeOH, used as standard; cited from earlier work
DU-145 cells [2] = experiment: DU-145 viability; format: cell-based, human; conditions: 5 μM, vinblastine 0–5 nM, blue light, Figure 7C
Outline: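 DU-145 cells (7000/well) were grown overnight, then given test compound (5 μM, 1% DMSO) in octuplicate for 1 h at 37 °C. Medium was replaced with vinblastine (5 nM; 2.5 or 5 nM in one set) or vehicle. Plates received blue LED light (460–470 nm, 20 min, 56 J/cm²) or were kept dark, then 72 h. MTT read at 570 nm, blank-normalized, as percent of vehicle control.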

DU-145 cells [3] = experiment: Chou–Talalay synergy determination with vinblastine; format: cell-based, human; conditions: light conditions
Outline: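 DU-145 cells (7000/well, DMEM with 10% FBS and penicillin/streptomycin) were grown overnight (16 h, 37 °C, 5% CO₂). They were pretreated 1 h with test compound (10–1 μM) or vehicle (1% DMSO), then switched to vinblastine (10–0.5 nM) or vehicle, in quadruplicate. Blue light 460–470 nm for 20 min, then 72 h. MTT read at 570 nm, blank-subtracted, as percent effect. Chou–Talalay EC50 and CI computed per combination.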

Compound: [Ru+2].c1ccc(-c2ccccn2)nc1.c1ccc(-c2ccccn2)nc1.c1ccc(-c2ccccn2)nc1 [[Ru(bpy)3]^2+]
- Quantum yield of singlet oxygen production (ΦΔ) [1]: 0.81

Compound: [Ru(tpy)(Me2dppn)(py)](PF6)2 [Compound 27, reference compound]
- synergy with vinblastine (viability) (DU-145 cells [2]): does not
- synergism with vinblastine (Chou–Talalay) (DU-145 cells [3]): weaker synergism
